Test [1] concerns B16. In words: Cytotoxic activity against solid tumor, B16 (murine melanoma) Concentration of agent required to reduce cell viability by 90%. Type of test: functional. Conditions: Mus musculus. The gist of the method:
(§1)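 Modified MTT assay. Cells seeded per well with graded drug: CHO 2.5 × 10^3, B16 5 × 10^3, P388 and LLC 10^4, HL-60 and LoVo 5 × 10^4. After 68 h, MTT (2.5 mg/mL) added for 4 h at 37 °C. Formazan dissolved in DMSO and A550 read. Inhibition taken as fractional A550 decrease vs control. IC50/IC90 from Chou's median-effect equation.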

The subject of test [2] is B16. Nature of the test: Cytotoxic activity against solid tumor, B16 (murine melanoma) Concentration of agent required to reduce cell viability by 50%. Type of test: functional, cell-based. Conditions: Mus musculus. The gist of the method:
as §1

Test [3] concerns CHO. Nature of the test: Cytotoxic activity against solid tumor, CHO (Chinese hamster ovaric carcinoma) Concentration of agent required to reduce cell viability by 50%. The note with it: Cricetulus griseus. The format is functional, cell-based. The gist of the method: as §1
Test [4] concerns CHO. In words: Cytotoxic activity against solid tumor, CHO (Chinese hamster ovaric carcinoma) Concentration of agent required to reduce cell viability by 90%. The note with it: Cricetulus griseus. The format is functional. Put shortly: as §1
Test [5] concerns HL-60. Nature of the test: Cytotoxic activity against Human promyelocytic Leukemia HL-60 Concentration of agent required to reduce cell viability by 90%. The format is functional. Put shortly: as §1
Test [6] deals with HL-60. Nature of the test: Relative cytotoxicity against Human promyelocytic Leukemia(HL-60) cells; Value is in range, activity expressed as IC90. Type of test: functional. Put shortly: (§2)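 Second-stage assay on HL-60 (5 × 10^4/well) and soybean-agglutinin-negative mononuclear marrow cells (5 × 10^5/well) from six healthy donors. Four wells per concentration, 48 h at 37 °C, then [125I]iododeoxyuridine plus fluorodeoxyuridine for 18 h. Inhibition from fractional uptake decrease; IC50/IC90 by median-effect equation. Ranges are antilog(mean log ± 2SD); ratios use mean antilogs.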

The test system of test [7] is HL-60. In words: Cytotoxic activity against Human promyelocytic Leukemia HL-60 Concentration of agent required to reduce cell viability by 50%. Type of test: functional, cell-based. The gist of the method:
as §1

Test [8] concerns HL-60. In words: Relative cytotoxicity against Human promyelocytic Leukemia(HL-60) cells; Value is in range, activity expressed as IC50. Type of test: functional, cell-based. Put shortly:
as §2

The species named for test [9] is Homo sapiens. Nature of the test: Relative cytotoxicity against Human bone marrow samples; Value is in range, activity expressed as IC50. Type of test: functional. The gist of the method:
as §2

The species named for test [10] is Homo sapiens. In words: Relative cytotoxicity against Human bone marrow samples; Value is in range, activity expressed as IC90. Type of test: functional. Put shortly:
as §2

Test [11] deals with LoVo. Nature of the test: Cytotoxic activity against solid tumor, LoVo, (human colon adenocarcinoma) Concentration of agent required to reduce cell viability by 90%. Type of test: functional. The gist of the method:
as §1

In test [12] the test system is LoVo. In words: Cytotoxic activity against solid tumor, LoVo, (human colon adenocarcinoma) Concentration of agent required to reduce cell viability by 50%. Type of test: functional, cell-based. The gist of the method:
as §1

Test [13] concerns Lewis lung carcinoma cell line. Nature of the test: Cytotoxic activity against solid tumor LLC(Lewis lung carcinoma), concentration of agent required to reduce cell viability by 50%. Type of test: functional, cell-based. Conditions: Mus musculus. The gist of the method: as §1
For test [14], the system named is Lewis lung carcinoma cell line. Nature of the test: Cytotoxic activity against solid tumor LLC(Lewis lung carcinoma), concentration of agent required to reduce cell viability by 90%. The format is functional. Conditions: Mus musculus. Put shortly:
as §1

Test [15] relates to P388. Nature of the test: Cytotoxic activity against Murine Lymphocytic Leukemia P388 Concentration of agent required to reduce cell viability by 50%. Type of test: functional, cell-based. The note with it: Mus musculus. Put shortly:
as §1

In test [16] the test system is P388. Nature of the test: Cytotoxic activity Murine Lymphocytic Leukemia P388 Concentration of agent required to reduce cell viability by 90%. The format is functional. Conditions: Mus musculus. Put shortly: as §1
Test [17] has as its system P388. In words: In vivo antitumor activity against Murine P388 Leukemia at 20 mg/kg dose;(Median survival time of treated mice)/(median survival time of controls) x100. Type of test: functional, Mus musculus. Put shortly:
(§3)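 Female BD2F1 mice (8 weeks, 20-22 g), eight per group, given 10^5 P388 cells ip on day 0. From 24 h later, drug was given ip once daily for 9 days as a micronized suspension in 0.5% carboxymethylcellulose. Deaths were recorded daily over a 33-day study. %T/C = median survival time of treated / median survival time of controls × 100; >125 taken as significant.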

Test [18] deals with P388. In words: In vivo antitumor activity against Murine P388 Leukemia at 6.67 mg/kg dose;(Median survival time of treated mice)/(median survival time of controls) x100. The format is functional, Mus musculus. The gist of the method: as §3
Test [19] concerns P388. Nature of the test: In vivo antitumor activity against Murine P388 Leukemia at 60 mg/kg dose;(Median survival time of treated mice)/(median survival time of controls) x100. The format is functional, Mus musculus. Put shortly: as §3
The nature of test [20]: Ratio of antilog(mean log IC90 in bone marrow sample) and antolog(mean log IC90) in HL-60). Type of test: functional. The gist of the method:
as §2

Test [21] in a line: Ratio of antilog(mean log IC50 in bone marrow sample) and antolog(mean log IC50) in HL-60). Type of test: functional. The gist of the method: as §2
Test [22] is described as follows: Ratio of antilog(mean log IC50 in bone marrow sample) and antolog(mean log IC90) in HL-60). The format is functional. The gist of the method: as §2
The subject of test [23] is B16. In words: Cytotoxic activity against solid tumor, B16 (murine melanoma) Concentration of agent required to reduce cell viability by 90%; Not observed. Type of test: functional, cell-based. The note with it: Mus musculus. The gist of the method:
as §1

Test [24] concerns CHO. In words: Cytotoxic activity against solid tumor, CHO (Chinese hamster ovaric carcinoma) Concentration of agent required to reduce cell viability by 90%; Not observed. Type of test: functional, cell-based. The note with it: Cricetulus griseus. Put shortly: as §1
In test [25] the test system is Lewis lung carcinoma cell line. In words: Cytotoxic activity against solid tumor LLC(Lewis lung carcinoma), concentration of agent required to reduce cell viability by 90%; not observed. The format is functional, cell-based. Conditions: Mus musculus. Put shortly:
as §1

The subject of test [26] is B16. In words: Cytotoxic activity against solid tumor, B16 (murine melanoma) concentration of agent required to reduce cell viability by 50%. The format is functional, cell-based. Conditions: Mus musculus. The gist of the method:
as §1

Test [27] has as its system B16. In words: Cytotoxic activity against solid tumor, B16 (murine melanoma) concentration of agent required to reduce cell viability by 90%. Type of test: functional. The note with it: Mus musculus. Put shortly: as §1
Test [28] relates to CHO. In words: Cytotoxic activity against solid tumor, CHO (Chinese hamster ovaric carcinoma) concentration of agent required to reduce cell viability by 50%. Conditions: Cricetulus griseus. Type of test: functional, cell-based. The gist of the method: as §1
For test [29], the system named is CHO. In words: Cytotoxic activity against solid tumor, CHO (Chinese hamster ovaric carcinoma) concentration of agent required to reduce cell viability by 90%. The format is functional. Conditions: Cricetulus griseus. The gist of the method: as §1
In test [30] the test system is HL-60. In words: Cytotoxic activity against human promyelocytic leukemia HL-60 concentration of agent required to reduce cell viability by 90%. Type of test: functional. Put shortly: as §1
For test [31], the system named is HL-60. Nature of the test: (§4) Relative cytotoxicity against human promyelocytic leukemia(HL-60) cells. The format is functional. Put shortly:
as §2

For test [32], the system named is HL-60. Nature of the test: Cytotoxic activity against human promyelocytic leukemia HL-60 concentration of agent required to reduce cell viability by 50%. The format is functional, cell-based. Put shortly: as §1
Test [33] relates to HL-60. Described as §4. The format is functional, cell-based. The gist of the method:
as §2

For test [34], the species on record is Homo sapiens. Nature of the test: Relative cytotoxicity against human bone marrow samples. The format is functional. The gist of the method:
as §2

For test [35], the system named is LoVo. Nature of the test: Cytotoxic activity against solid tumor, LoVo, (human colon adenocarcinoma) concentration of agent required to reduce cell viability by 50%. The format is functional, cell-based. Put shortly:
as §1

The test system of test [36] is LoVo. In words: Cytotoxic activity against solid tumor, LoVo, (human colon adenocarcinoma) concentration of agent required to reduce cell viability by 90%. Type of test: functional. Put shortly: as §1
Test [37] has as its system P388. In words: Cytotoxic activity against murine lymphocytic leukemia P388 concentration of agent required to reduce cell viability by 50%. Type of test: functional, cell-based. The note with it: Mus musculus. The gist of the method: as §1
Test [38] has as its system P388. In words: Cytotoxic activity against murine lymphocytic leukemia P388 concentration of agent required to reduce cell viability by 90%. The format is functional. The note with it: Mus musculus. Put shortly: as §1
Test [39] is described as follows: Ratio of cytotoxicity of compound towards bone marrow sample and to that of HL-60 was determined as IC50BM/IC50HL. Type of test: functional. Put shortly: as §2
Test [40] is described as follows: Ratio of cytotoxicity of compound towards bone marrow sample and to that of HL-60 was determined as IC50BM/IC90HL. Type of test: functional. Put shortly:
as §2

A short description of test [41]: Ratio of cytotoxicity of compound towards bone marrow sample and to that of HL-60 was determined as IC90BM/IC90HL. Type of test: functional. The gist of the method:
as §2

One may read the IC90 as the concentration needed for an effect of 90%. A word on the IC50: it is the midpoint of a concentration-inhibition curve. Low values mean greater potency, high ones weaker potency. One may read the T/C as the result in the treated group divided by that in the control group, in per cent.

As for `CCn1c2cc(N3CCN(C)CC3)c(N)cc2c(=O)c2c(O)cc(O)cc21`, the IC90 worked out at 19 µM in test [1]; 19 µM in test [4]; 34 µM in test [5]; 42.6 µM in test [6]; 20.3 µM in test [10]; 47 µM in [11]. Moreover, the IC90 in test [14] amounted to 17 µM; in [16], 13 µM. The IC50 in test [2] was found to be 9.9 µM; in [3], 5.8 µM; in test [7], 23 µM; in [8], 27.7 µM; in test [9] it was 3.27 µM; in [12], 17 µM. For the same compound, the IC50 in test [13] was found to be 11 µM; in [15] it was 4.6 µM. The T/C in test [17] was 116%; in [18], 115%; in test [19] it was 132%. The Ratio in test [20] stood at 0.5; in test [21], 0.1; in [22] it was 0.1.

Regarding `CCN(CC)CCn1c2cc(N3CCC(O)CC3)c(N)cc2c(=O)c2c(O)cc(O)cc21`, the IC90 entry was “Not observed” in test [23]; “Not observed” in [24]; 3.6 µM in test [5]; 0.657 µM in test [6]; 0.672 µM in test [10]; over 32 µM in test [11]. Moreover, the IC90 result in [25] is “Not observed”; in test [16], 1.6 µM. Besides, the IC50 in test [2] was 1.7 µM; in test [3], 23 µM; in test [7], 2.2 µM; in test [8], 0.51 µM; in test [9], 0.168 µM; in [12] it was over 32 µM. For the same compound, the IC50 in test [13] came out at 8.7 µM; in [15], 0.62 µM. Also, the values for the Ratio in test [20], in test [21] and in test [22] were 1.1, 0.4 and 0.3, respectively.

As for `CCN(CC)CCn1c2cc(Cl)c(N)cc2c(=O)c2c(O)cc(OC)cc21`, the IC50 in [26] worked out at 1.6 µM; in test [28], 1.1 µM; in test [32], 4.2 µM; in [33], 1.86 µM; in test [34], 3.26 µM; in [35], 1.5 µM. For the same compound, the values for the IC50 in [13] and in [37] were 5 µM and 3.8 µM, respectively. Further, the IC90 was determined as 4 µM in [27]; 5.9 µM in [29]; 8.4 µM in test [30]; 2.93 µM in [31]; 14.8 µM in test [34]; 6.3 µM in [36]. For the same compound, the IC90 is 11 µM in test [14] and 8 µM in [38]. Besides, the T/C was 97% in test [17], 83% in test [18] and 100% in [19]. The results for the Ratio in test [39], in test [40] and in test [41] were 1.2, 0.8 and 4.1, respectively.

For the origin of these results see ChEMBL document CHEMBL1132240, “Design and synthesis of modified quinolones as antitumoral acridones” (J Med Chem, 1999).
